This is an account of results in ChEMBL document CHEMBL1121810, “Antihypertensive activity of 6-arylpyrido[2,3-d]pyrimidin-7-amine derivatives” (1981).

Molecules are shown by their SMILES.

Holding throughout (format): functional
Common to all, as to conditions: route oral

Assay [1] deals with Rattus norvegicus. Description: Maximum percent decrease in heart rate of spontaneously hypertensive rats, 10 hours after peroral administration of 50 mg/kg of compound. The method, boiled down:
(§1)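 Heart rate was derived from the pulsatile arterial pressure signal in conscious catheterized male SHR (22-24 weeks, 250-350 g), with continuous monitoring sampled 3 min per 30 min. Drug was given by gavage as a 4% gum acacia suspension at 2 mL/kg, dose as free base, to groups of 3-4 rats with mean pressure >150 mmHg. Individual 30-min means were compared with pretreatment values.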

Assay [2] has as its system Rattus norvegicus. In words: Effect on heart rate of spontaneously hypertensive rats, 2 hr after peroral administration at 50 mg/kg. The method, boiled down:
as §1

Assay [3] relates to Rattus norvegicus. In words: Effect on heart rate of spontaneously hypertensive rats, 10 hr after peroral administration at 50 mg/kg. The method, boiled down:
as §1

The test system of assay [4] is Rattus norvegicus. In words: Effect on heart rate of spontaneously hypertensive rats, 18 hr after peroral administration of 50 mg/kg of compound. The method, boiled down:
as §1

Assay [5] relates to Rattus norvegicus. Description: Effect on heart rate of spontaneously hypertensive rats, 24 hr after peroral administration at 50 mg/kg. The method, boiled down:
as §1

Assay [6] relates to Rattus norvegicus. In words: Maximum percent decrease in heart rate of spontaneously hypertensive rats, 8 hours after peroral administration of 50 mg/kg of compound. A digest of the protocol: (§2)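 Conscious male SHR (Kyoto-Wistar origin, 22-24 weeks, 250-350 g; mean BP >150 mmHg, pulse pressure >25 mmHg) with indwelling catheters, ~0.8 mL heparinized saline/day. Dosed by gavage as a 4% gum acacia suspension, 2 mL/kg, free-base doses, 3-4 rats per group. Heart rate was derived from the pulsatile pressure signal, sampled 3 min every 30 min, and 30-min means were compared with pretreatment values.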

For assay [7], the system named is Rattus norvegicus. In words: Maximum percent decrease in heart rate of spontaneously hypertensive rats, 2 hours after peroral administration of 50 mg/kg of compound. The method, boiled down:
as §1

For assay [8], the system named is Rattus norvegicus. In words: Blood pressure rating in spontaneously hypertensive rats, 24 hr after peroral administration of 50 mg/kg of compound. A digest of the protocol: (§3)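 Conscious male SHR (Kyoto-Wistar origin, 22-24 weeks, 250-350 g) with indwelling catheters, given about 160 units heparin/day in saline. Only rats with mean blood pressure >150 mmHg and pulse pressure >25 mmHg were used, in groups of 3-4. Dosing was oral gavage at 2 mL/kg in 4% gum acacia suspension, as free base. Pressure was sampled 3 min of every 30 min, and 30-min means were compared with pretreatment values.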

Assay [9] concerns Rattus norvegicus. Description: Blood pressure rating in spontaneously hypertensive rats, 10 hr after peroral administration of 50 mg/kg of compound. The method, boiled down:
as §3

The test system of assay [10] is Rattus norvegicus. Description: Blood pressure rating in spontaneously hypertensive rats, 2 hr after peroral administration of 50 mg/kg of compound. The method, boiled down:
as §3

Assay [11] has as its system Rattus norvegicus. In words: Effect on heart rate of spontaneously hypertensive rats, 10 hr after peroral administration of 10 mg/kg of compound. The method, boiled down:
as §1

In assay [12] the test system is Rattus norvegicus. In words: Maximum percent decrease in heart rate of spontaneously hypertensive rats, 5 hours after peroral administration of 50 mg/kg of compound. The method, boiled down: as §2
Assay [13] concerns Rattus norvegicus. In words: Effect on heart rate of spontaneously hypertensive rats, 2 hr after peroral administration of 10 mg/kg of compound. A digest of the protocol: as §1
In assay [14] the test system is Rattus norvegicus. Description: Max effect on heart rate of spontaneously hypertensive rats, 3-5 hr after peroral administration of 10 mg/kg of compound. The method, boiled down:
as §1

For assay [15], the system named is Rattus norvegicus. In words: Maximum percent decrease in heart rate of spontaneously hypertensive rats, 6 hours after peroral administration of 50 mg/kg of compound. A digest of the protocol:
as §2

In assay [16] the test system is Rattus norvegicus. Description: Effect on heart rate of spontaneously hypertensive rats, 24 hr after peroral administration of 3 mg/kg of compound. A digest of the protocol: as §1
For assay [17], the system named is Rattus norvegicus. Description: Effect on heart rate of spontaneously hypertensive rats, 2 hr after peroral administration of 3 mg/kg of compound. The method, boiled down:
as §1

In assay [18] the test system is Rattus norvegicus. Description: Effect on heart rate of spontaneously hypertensive rats, 24 hr after peroral administration of 10 mg/kg of compound. A digest of the protocol:
as §1

In turn, `Cc1cccc(Cl)c1-c1cc2cncnc2nc1N` had a Decrease with Rattus norvegicus [1] of 21%. Moreover, the Activity rating in the assay with Rattus norvegicus [2] is recorded as 1; with Rattus norvegicus [3], 2; in the assay on Rattus norvegicus [4], 1.
For `Nc1nc2ncncc2cc1-c1ccccc1I`, the Activity rating with Rattus norvegicus [5] is on record as 1; with Rattus norvegicus [2] it was 0; with Rattus norvegicus [3], 0. The same molecule displayed a Decrease with Rattus norvegicus [6] of 11%.
Turning to `CCc1ncc2cc(-c3ccccc3C)c(N)nc2n1`, the Activity rating with Rattus norvegicus [5], in the assay with Rattus norvegicus [2] and with Rattus norvegicus [3] was 0 each time.
With `Cc1ncc2cc(-c3cccc(C)c3C)c(N)nc2n1`, the Activity rating with Rattus norvegicus [5], with Rattus norvegicus [2] and in the assay on Rattus norvegicus [3] was 0 in each case.
As to `Cc1cc(C)c(-c2cc3cnc(C)nc3nc2N)c(C)c1`, the Activity rating with Rattus norvegicus [5] worked out at 0; in the assay with Rattus norvegicus [2], 1; in the assay with Rattus norvegicus [3], 0. Besides, the Decrease in the assay on Rattus norvegicus [7] amounted to 18%.
In the case of `Cc1ncc2cc(-c3ccco3)c(N)nc2n1`, the Activity rating with Rattus norvegicus [8], in the assay with Rattus norvegicus [9] and with Rattus norvegicus [10] was 0 throughout.
With `Cc1nc(C)c2cc(-c3ccccc3C)c(N)nc2n1`, the Activity rating with Rattus norvegicus [5], with Rattus norvegicus [2] and in the assay with Rattus norvegicus [3] was 0 each time. The Decrease in the assay on Rattus norvegicus [6] turned out to be 11%.
As to `Nc1nc2nc(C(F)(F)F)ncc2cc1-c1c(Cl)cccc1Cl`, the Activity rating in the assay on Rattus norvegicus [5], with Rattus norvegicus [2] and with Rattus norvegicus [3] was 0 in each case.
Turning to `Cc1ncc2cc(-c3c(C)cccc3Cl)c(N)nc2n1`, the Activity rating in the assay on Rattus norvegicus [11] was determined as 2; in the assay with Rattus norvegicus [2], 1; in the assay with Rattus norvegicus [3], 2; with Rattus norvegicus [13], 2; in the assay with Rattus norvegicus [4], 2. Moreover, the Decrease with Rattus norvegicus [12] came out at 30%.
As to `Nc1nc2ncncc2cc1-c1ccccc1`, the Activity rating with Rattus norvegicus [5], with Rattus norvegicus [2] and in the assay with Rattus norvegicus [3] was 0 each time.
Turning to `Cc1ncc2cc(-c3ccccc3F)c(N)nc2n1`, the Activity rating in the assay on Rattus norvegicus [5], in the assay on Rattus norvegicus [2] and in the assay with Rattus norvegicus [3] was 0 in each case.
As to `Cc1ncc2cc(-c3ccccc3)c(N)nc2n1`, the Activity rating with Rattus norvegicus [5], in the assay on Rattus norvegicus [2] and in the assay on Rattus norvegicus [3] was 0 throughout.
In the case of `Cc1ccccc1-c1cc2cnc(C3CC3)nc2nc1N`, the Activity rating in the assay with Rattus norvegicus [8], in the assay with Rattus norvegicus [9] and with Rattus norvegicus [10] was 0 throughout.
As for `Nc1nc2ncncc2cc1-c1cccnc1`, the Activity rating in the assay with Rattus norvegicus [5], in the assay with Rattus norvegicus [2] and in the assay on Rattus norvegicus [3] was 0 in each case.
As to `Cc1ncc2cc(-c3ccccc3C(F)(F)F)c(N)nc2n1`, the Activity rating in the assay on Rattus norvegicus [5], in the assay on Rattus norvegicus [2] and in the assay with Rattus norvegicus [3] was 0 throughout.
In the case of `Nc1nc2nc(C3CC3)ncc2cc1-c1c(Cl)cccc1Cl`, the Activity rating with Rattus norvegicus [8], with Rattus norvegicus [9] and in the assay with Rattus norvegicus [10] was 0 throughout.
For the molecule `Cc1ncc2cc(-c3cccc(Br)c3C)c(N)nc2n1`, the Activity rating with Rattus norvegicus [5], in the assay on Rattus norvegicus [2] and with Rattus norvegicus [3] was 0 throughout.
For the molecule `Nc1nc2ncncc2cc1-c1ccccc1Br`, the Activity rating came to 0 in the assay on Rattus norvegicus [14], 0 in the assay on Rattus norvegicus [2], 1 in the assay on Rattus norvegicus [3] and 1 with Rattus norvegicus [4]. In the assay with Rattus norvegicus [12], the Decrease is given as 16%.
For the molecule `CCc1ncc2cc(-c3ccccc3Cl)c(N)nc2n1`, the Activity rating in the assay with Rattus norvegicus [5], in the assay on Rattus norvegicus [2] and with Rattus norvegicus [3] was 0 throughout.
In the case of `Cc1ncc2cc(-c3ccc(Cl)c(Cl)c3)c(N)nc2n1`, the Activity rating with Rattus norvegicus [2] and in the assay with Rattus norvegicus [3] was 0 throughout.
With `Cc1nc(N)c2cc(-c3c(Cl)cccc3Cl)c(N)nc2n1`, the Activity rating with Rattus norvegicus [5], in the assay with Rattus norvegicus [2] and in the assay with Rattus norvegicus [3] was 0 in each case.
Consider `CCOc1nc(C)nc2nc(N)c(-c3c(Cl)cccc3Cl)cc12`, for which the Activity rating with Rattus norvegicus [8], in the assay with Rattus norvegicus [9] and in the assay with Rattus norvegicus [10] was 0 throughout.
On to `Cc1cccc(-c2cc3cncnc3nc2N)c1C`, for which the Activity rating in the assay on Rattus norvegicus [5], in the assay on Rattus norvegicus [2] and in the assay with Rattus norvegicus [3] was 0 each time.
With `Cc1ncc2cc(-c3cccc(Cl)c3Cl)c(N)nc2n1`, the Activity rating with Rattus norvegicus [5], in the assay with Rattus norvegicus [2] and in the assay with Rattus norvegicus [3] was 0 each time.
As for `Cc1nc(C)c2cc(-c3c(Cl)cccc3Cl)c(N)nc2n1`, in the assay on Rattus norvegicus [15], the Decrease came to 32%. For the same molecule, the Activity rating was found to be 2 with Rattus norvegicus [2], 3 in the assay on Rattus norvegicus [3] and 2 with Rattus norvegicus [4].
Consider `Cc1ncc2cc(-c3cccnc3)c(N)nc2n1`, for which the Activity rating in the assay with Rattus norvegicus [5], in the assay on Rattus norvegicus [2] and with Rattus norvegicus [3] was 0 each time.
Take `CCc1ccccc1-c1cc2cncnc2nc1N`: the results for the Activity rating with Rattus norvegicus [5], in the assay with Rattus norvegicus [2] and in the assay on Rattus norvegicus [3] were 0, 3 and 0, respectively. For the same molecule, in the assay on Rattus norvegicus [7], the Decrease was 33%.
Turning to `Clc1cccc(Cl)c1NC1=NCCN1` [CLONIDINE], the figures for the Activity rating with Rattus norvegicus [16] and in the assay on Rattus norvegicus [17] were 2 and 0, respectively.
As for `Cc1ncc2cc(-c3c(C)cccc3C)c(N)nc2n1`, the Activity rating in the assay on Rattus norvegicus [5], in the assay on Rattus norvegicus [2] and in the assay on Rattus norvegicus [3] was 0 in each case.
As to `CCc1ccccc1-c1cc2cnc(C)nc2nc1N`, the Activity rating in the assay with Rattus norvegicus [5], with Rattus norvegicus [2] and in the assay with Rattus norvegicus [3] was 0 in each case.
As to `Cc1ncc2cc(-c3ccc(Cl)cc3Cl)c(N)nc2n1`, the Activity rating in the assay on Rattus norvegicus [5] was 1; in the assay with Rattus norvegicus [2], 0; with Rattus norvegicus [3] it was 1. Moreover, in the assay with Rattus norvegicus [6], the Decrease came out at 13%.
With `Nc1nc2nc(C3CC3)ncc2cc1-c1ccccc1Br`, the Activity rating in the assay on Rattus norvegicus [8], in the assay on Rattus norvegicus [9] and in the assay on Rattus norvegicus [10] was 0 in each case.
Regarding `Cc1ncnc2nc(N)c(-c3c(Cl)cccc3Cl)cc12`, the Activity rating in the assay with Rattus norvegicus [18] worked out at 0; in the assay on Rattus norvegicus [11] it was 0; in the assay on Rattus norvegicus [2], 2; in the assay with Rattus norvegicus [3], 2; with Rattus norvegicus [13], 0. In the assay with Rattus norvegicus [15], this molecule registered a Decrease of 26%.
Regarding `Cc1ncc2cc(-c3ccc(Cl)cc3)c(N)nc2n1`, the Activity rating in the assay on Rattus norvegicus [5], with Rattus norvegicus [2] and in the assay on Rattus norvegicus [3] was 0 in each case.
In the case of `Cc1ncc2cc(-c3ccccc3I)c(N)nc2n1`, the Activity rating in the assay on Rattus norvegicus [5], in the assay on Rattus norvegicus [2] and in the assay on Rattus norvegicus [3] was 0 in each case.
In the case of `Cc1ccccc1-c1cc2cncnc2nc1N`, the Activity rating with Rattus norvegicus [18] is given as 0; in the assay with Rattus norvegicus [11], 0; in the assay on Rattus norvegicus [5], 0; with Rattus norvegicus [2] it was 1; with Rattus norvegicus [3], 1; with Rattus norvegicus [13] it was 0. The Decrease with Rattus norvegicus [7] came to 18%.
For `Nc1nc2ncncc2cc1-c1ccccc1C(F)(F)F`, the Activity rating with Rattus norvegicus [5], with Rattus norvegicus [2] and with Rattus norvegicus [3] was 0 in each case.
`Nc1nc2nc(/C=C/c3ccccc3)ncc2cc1-c1c(Cl)cccc1Cl`: the Activity rating in the assay on Rattus norvegicus [8] is listed as 0; with Rattus norvegicus [9] it was 1; with Rattus norvegicus [10] it was 0. The molecule also gave a Decrease in the assay with Rattus norvegicus [15] of 13%.
Consider `Cc1ncc2cc(-c3c(C)cccc3Br)c(N)nc2n1`, for which the Activity rating in the assay on Rattus norvegicus [5] is given as 0; with Rattus norvegicus [2], 0; in the assay on Rattus norvegicus [3], 1. The molecule further came in with a Decrease in the assay on Rattus norvegicus [12] of 18%.
With `CCc1ncc2cc(-c3c(Cl)cccc3Cl)c(N)nc2n1`, the Decrease with Rattus norvegicus [15] was found to be 15%. Further, the results for the Activity rating with Rattus norvegicus [5], in the assay with Rattus norvegicus [2] and in the assay on Rattus norvegicus [3] were 0, 0 and 1, respectively.
`Cc1ncc2cc(-c3ccc([N+](=O)[O-])cc3)c(N)nc2n1`: the Activity rating in the assay with Rattus norvegicus [8], in the assay on Rattus norvegicus [9] and in the assay on Rattus norvegicus [10] was 0 throughout.
